Converted amounts (≈) assume the structure as drawn. The source made the active and inactive calls. No cut-off for these calls is given here.
Columns and labels:
[1] = target: Beta-lactamase VIM-2 (Pseudomonas aeruginosa, UniProt Q9K2N0); experiment: Inhibition of beta lactamase VIM-2 in Pseudomonas aeruginosa 3015473 in presence of nitrocefin as reporter substrate measured after 5 mins by microplate spectrophotometry analysis
Method in brief: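 Purified VIM-2 at 1 nM in 50 mM HEPES pH 7.2 with 100 µM ZnCl2 and 400 µg/ml BSA, preincubated with inhibitor (sixteen concentrations, 0–250 µM) for 5 min at 25 °C. Then 100 µM nitrocefin was added and absorbance was followed at 482 nm. Points were run in triplicate, and IC50 was taken from initial velocities by log[inhibitor]–response fitting.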

[2] = target: GIM-1 protein (Pseudomonas aeruginosa, UniProt Q704V1); experiment: Inhibition of beta lactamase GIM-1 in Pseudomonas aeruginosa in presence of nitrocefin as reporter substrate measured after 5 mins by microplate spectrophotometry analysis
Method in brief: (§1)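 Purified recombinant enzyme (1 nM GIM-1 or NDM-1) in 50 mM HEPES pH 7.2, 100 µM ZnCl2, 400 µg/ml BSA, preincubated with inhibitor at 16 concentrations (0–250 µM) for 5 min at 25 °C. Reporter substrate added at 100 µM: nitrocefin for GIM-1 (A482), imipenem for NDM-1 (A300). Triplicates; IC50 from initial velocities by log[inhibitor]–response fit.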

[3] = Inhibition of beta lactamase NDM1 in Klebsiella pneumoniae in presence of imipenem as reporter substrate measured after 5 mins by microplate spectrophotometry analysis; method in brief: as §1
[4] = target: Beta-lactamase VIM-2 (Pseudomonas aeruginosa) (UniProt Q9K2N0); experiment: (§2) Inhibition of Pseudomonas aeruginosa 3015473 beta lactamase VIM-2 transfected in negative Escherichia coli SNO3 cells assessed as substrate hydrolysis using nitrocefin as substrate at 250 uM incubated for 20 mins measured every 1 mins for 3 hrs by cell-based microplate spectrophotometry analysis relative to control
Method in brief: (§3)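 E. coli SNO3 (β-lactamase-negative) carrying pET26b(+) with blaVIM-2, blaGIM-1 or blaNDM-1; overnight culture adjusted to OD600 1 in LB, inhibitor 250 µM final, IPTG 0.8 mM final, 37 °C 20 min with shaking to induce. Nitrocefin added (1.6 mM final, in 50 mM HEPES pH 7.2, 100 µM ZnCl2), A482 read each minute for 3 h; duplicates.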

[5] = target: GIM-1 protein (Pseudomonas aeruginosa) (UniProt Q704V1); experiment: as §2, with “aeruginosa” for “aeruginosa 3015473”, “GIM-1” for “VIM-2”; method in brief: as §3
[6] = system: Klebsiella pneumoniae; experiment: as §2, with “Klebsiella pneumonia” for “Pseudomonas aeruginosa 3015473”, “NDM1” for “VIM-2”; method in brief: as §3
[7] = target: Beta-lactamase VIM-2 (Pseudomonas aeruginosa) (UniProt Q9K2N0); experiment: Synergistic Inhibition of beta lactamase VIM-2 in Pseudomonas aeruginosa K34-7 assessed colony formation by visual inspection in presence of 50 microM 2,5-Dichloro-N-((4-((cyclohexylamino)methyl)-1H-1,2,3-triazol-5-yl)methyl)benzenesulfonamide incubated for 20 hrs by two-fold dilution method
Method in brief: (§4)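 Broth microdilution in Mueller Hinton broth against clinical isolates (P. aeruginosa VIM-2, K. pneumoniae NDM-1, E. coli VIM-29). Meropenem 2-fold series 256–0.0625 µg/mL, with inhibitor at 50 or 125 µM final; 5% DMSO control. Inoculum from 0.5 McFarland suspension in 0.85% NaCl diluted in MH broth, CFU checked on MH agar. 37 °C for 20 h; MIC read visually.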

[8] = target: Metallo-beta-lactamase type 2 (Klebsiella pneumoniae) (UniProt C7C422); experiment: Synergistic Inhibition of beta lactamase NDM1 in Klebsiella pneumoniae K66-45 assessed colony formation by visual inspection in presence of 50 microM 2,5-Dichloro-N-((4-((cyclohexylamino)methyl)-1H-1,2,3-triazol-5-yl)methyl)benzenesulfonamide incubated for 20 hrs by two-fold dilution method; method in brief: as §4
[9] = system: Escherichia coli; experiment: Synergistic Inhibition of beta lactamase VIM-29 in Escherichia coli 50639799 assessed colony formation by visual inspection in presence of 50 microM 2,5-Dichloro-N-((4-((cyclohexylamino)methyl)-1H-1,2,3-triazol-5-yl)methyl)benzenesulfonamide incubated for 20 hrs by two-fold dilution method; method in brief: as §4
[10] = target: Beta-lactamase VIM-2 (Pseudomonas aeruginosa) (UniProt Q9K2N0); experiment: Inhibition of beta lactamase VIM-2 in Pseudomonas aeruginosa K34-7 assessed colony formation by visual inspection incubated for 20 hrs by two-fold dilution method; method in brief: as §4
[11] = target: Metallo-beta-lactamase type 2 (Klebsiella pneumoniae) (UniProt C7C422); experiment: Inhibition of beta lactamase NDM1 in Klebsiella pneumoniae K66-45 assessed colony formation by visual inspection incubated for 20 hrs by two-fold dilution method; method in brief: as §4
[12] = system: Escherichia coli; experiment: Inhibition of beta lactamase VIM-29 in Escherichia coli 50639799 assessed colony formation by visual inspection incubated for 20 hrs by two-fold dilution method; method in brief: as §4
[13] = target: Beta-lactamase VIM-2 (Pseudomonas aeruginosa) (UniProt Q9K2N0); experiment: Synergistic Inhibition of beta lactamase VIM-2 in Pseudomonas aeruginosa K34-7 assessed colony formation by visual inspection in presence of 50 microM (5-((4-iodophenylsulfonamido)methyl)-1H-1,2,3-triazol-4-yl)methyl acetate incubated for 20 hrs by two-fold dilution method; method in brief: as §4
[14] = target: Metallo-beta-lactamase type 2 (Klebsiella pneumoniae) (UniProt C7C422); experiment: Synergistic Inhibition of beta lactamase NDM1 in Klebsiella pneumoniae K66-45 assessed colony formation by visual inspection in presence of 125 microM N-((4-((cyclohexylamino)methyl)-1H-1,2,3-triazol-5-yl)methyl)-4-iodobenzenesulfonamide incubated for 20 hrs by two-fold dilution method; method in brief: as §4
[15] = target: Beta-lactamase VIM-2 (Pseudomonas aeruginosa) (UniProt Q9K2N0); experiment: Synergistic Inhibition of beta lactamase VIM-2 in Pseudomonas aeruginosa K34-7 assessed colony formation by visual inspection in presence of 125 microM N-((4-((cyclohexylamino)methyl)-1H-1,2,3-triazol-5-yl)methyl)-4-iodobenzenesulfonamide incubated for 20 hrs by two-fold dilution method; method in brief: as §4
[16] = target: Metallo-beta-lactamase type 2 (Klebsiella pneumoniae) (UniProt C7C422); experiment: Synergistic Inhibition of beta lactamase NDM1 in Klebsiella pneumoniae K66-45 assessed colony formation by visual inspection in presence of 125 microM N-((4-((adamantylamino)methyl)-1H-1,2,3-triazol-5-yl)methyl)-4-iodobenzenesulfonamide incubated for 20 hrs by two-fold dilution method; method in brief: as §4
[17] = target: Beta-lactamase VIM-2 (Pseudomonas aeruginosa) (UniProt Q9K2N0); experiment: Synergistic Inhibition of beta lactamase VIM-2 in Pseudomonas aeruginosa K34-7 assessed colony formation by visual inspection in presence of 125 microM N-((4-((adamantylamino)methyl)-1H-1,2,3-triazol-5-yl)methyl)-4-iodobenzenesulfonamide incubated for 20 hrs by two-fold dilution method; method in brief: as §4
[18] = target: Metallo-beta-lactamase type 2 (Klebsiella pneumoniae) (UniProt C7C422); experiment: Synergistic Inhibition of beta lactamase NDM1 in Klebsiella pneumoniae K66-45 assessed colony formation by visual inspection in presence of 50 microM (5-((4-iodophenylsulfonamido)methyl)-1H-1,2,3-triazol-4-yl)methyl acetate incubated for 20 hrs by two-fold dilution method; method in brief: as §4
[19] = system: Escherichia coli; experiment: Synergistic Inhibition of beta lactamase VIM-29 in Escherichia coli 50639799 assessed colony formation by visual inspection in presence of 50 microM (5-((4-iodophenylsulfonamido)methyl)-1H-1,2,3-triazol-4-yl)methyl acetate incubated for 20 hrs by two-fold dilution method; method in brief: as §4

Sequence of GIM-1 protein (Pseudomonas aeruginosa) (Q704V1 as listed by the source): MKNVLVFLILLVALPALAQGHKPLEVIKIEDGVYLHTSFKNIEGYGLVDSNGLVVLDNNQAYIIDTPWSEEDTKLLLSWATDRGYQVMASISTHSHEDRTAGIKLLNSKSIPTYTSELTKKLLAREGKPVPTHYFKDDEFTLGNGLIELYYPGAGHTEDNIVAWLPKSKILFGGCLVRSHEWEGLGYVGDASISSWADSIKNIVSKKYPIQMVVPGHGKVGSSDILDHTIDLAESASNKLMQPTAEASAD
Sequence of GIM-1 protein (Q704V1 whole entry): as the sequence (Q704V1 as listed by the source) above
Sequence of Metallo-beta-lactamase type 2 (Klebsiella pneumoniae) (C7C422 whole entry): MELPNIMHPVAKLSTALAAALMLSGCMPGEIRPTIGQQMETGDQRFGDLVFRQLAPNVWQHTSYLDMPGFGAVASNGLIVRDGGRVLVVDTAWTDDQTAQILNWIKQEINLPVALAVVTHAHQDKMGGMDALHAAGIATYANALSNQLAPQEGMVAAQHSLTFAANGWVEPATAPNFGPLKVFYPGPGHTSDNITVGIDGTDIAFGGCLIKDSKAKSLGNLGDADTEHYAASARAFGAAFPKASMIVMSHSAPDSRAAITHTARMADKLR

SMILES	IC50 ([1]; read-out: IC50) [µM]	IC50 ([3]; read-out: IC50) [µM]	inhibition [4]	inhibition [5]	inhibition [6]	IC50 ([2]; read-out: IC50) [µM]	also measured
O=S(=O)(NCc1[nH]nnc1CNC1CCCCC1)c1cc(Cl)ccc1Cl	0.23	98	94%	7%	inactive		IC50 [2]: Not Active
O=S(=O)(NCc1[nH]nnc1CNC1CCCCC1)c1ccc(I)cc1	0.067	148	95%	3%	inactive	69	
O=S(=O)(NCc1[nH]nnc1CNC12CC3CC(CC(C3)C1)C2)c1ccc(I)cc1	0.16		96%	22%	17%	18	
COCc1nn[nH]c1CNS(=O)(=O)c1ccc(I)cc1	15		51%	11%	inactive	169	IC50 [3]: Not Active
O=S(=O)(NCc1[nH]nnc1CNC12CC3CC(CC(C3)C1)C2)c1cc(Cl)ccc1Cl	0.12		inactive	21%	inactive		IC50 [2]: Nd(Insoluble)
Cc1ccc(S(=O)(=O)NCc2[nH]nnc2CNC23CC4CC(CC(C4)C2)C3)cc1	2.3		84%	inactive	inactive	83	
NCc1nn[nH]c1CNS(=O)(=O)c1ccccc1	23		29%	inactive	inactive		IC50 [2]: Not Active; IC50 [3]: Not Active
O=S(=O)(NCc1[nH]nnc1CNC(c1ccccc1)(c1ccccc1)c1ccccc1)c1ccc(I)cc1	> 250	81	19%	3%	inactive	353	
Cc1ccc(S(=O)(=O)NCc2[nH]nnc2COC(C)(C)C)cc1	7.2	142	60%	4.5%	inactive	128	
COc1ccc(CSCc2nn[nH]c2CNS(=O)(=O)c2ccc(I)cc2)cc1	21		45%	33%	34%	227	
CC(=O)OCc1nn[nH]c1CNS(=O)(=O)c1ccc(I)cc1	23	231				48	
C[C@@H](O)[C@H]1C(=O)N2C(C(=O)O)=C(S[C@@H]3CN[C@H](C(=O)N(C)C)C3)[C@H](C)[C@H]12							MIC [7]: 8 µg/mL; MIC [8]: 32 µg/mL; MIC [9]: 16 µg/mL; MIC [10]: 64 µg/mL (≈ 167 µM); MIC [11]: 32 µg/mL (≈ 83.4 µM); MIC [12]: 16 µg/mL (≈ 41.7 µM); MIC [13]: 1 µg/mL; MIC [14]: 64 µg/mL; MIC [15]: 8 µg/mL; MIC [16]: 32 µg/mL; MIC [17]: 16 µg/mL; MIC [18]: 64 µg/mL; MIC [19]: 1 µg/mL
CC(C)OCc1nn[nH]c1CNS(=O)(=O)c1ccc(I)cc1	0.53		85%	11%	inactive	193	IC50 [3]: Not Active
O=S(=O)(NCc1[nH]nnc1CNCc1ccccc1)c1ccc(I)cc1							IC50 [1]: Nd(Insoluble)
Cc1ccc(S(=O)(=O)NCc2[nH]nnc2CNC2CCCCC2)cc1	1.5	144	82%	2.3%	inactive		IC50 [2]: Not Active

— ChEMBL document CHEMBL4725280, “Structural studies of triazole inhibitors with promising inhibitor effects against antibiotic resistance metallo-β-lactamases” (Bioorg Med Chem, 2020)
